From ChEMBL document CHEMBL1828503, “Design, synthesis and docking studies of quinoline-oxazolidinone hybrid molecules and their antitubercular properties” (2011)
In brackets after ≈: the same amount, converted by molar mass.

Tests used:
Format in all cases: functional
[1] = tested on: Mycolicibacterium smegmatis; assay: Antimicrobial activity against Mycobacterium smegmatis ATCC 19420 after 7 days by resazurin assay; conditions: ATCC 19420, 168 h
Summary of the method: (§1)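 Resazurin microplate assay. Culture added to fresh medium in 96-well plates. Compound stocks 2 mg/mL in DMF. DMF-only controls, with rifampicin and isoniazid as references. Incubated 7 days at 37 °C, then 0.01% resazurin in water added. Blue-to-pink change read after 1 h at 37 °C. MIC taken as the lowest concentration preventing the colour change.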

[2] = tested on: Escherichia coli; assay: Antimicrobial activity against Escherichia coli ATCC 25922 after 18 to 48 hrs by serial dilution method
[3] = tested on: Mycobacterium tuberculosis; assay: Antimicrobial activity against Mycobacterium tuberculosis H37Rv ATCC 27294 assessed as growth inhibition after 7 days by resazurin assay
[4] = tested on: Mycobacterium tuberculosis; assay: Antimicrobial activity against Mycobacterium tuberculosis H37Rv ATCC 27294 after 7 days by resazurin assay; conditions: H37Rv ATCC 27294, 168 h
Summary of the method: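 M. tuberculosis H37Rv ATCC 27294 culture diluted into fresh medium in 96-well microtitre plates. Compounds were taken from 2 mg/mL stocks in DMF, with DMF-only control tubes and rifampicin and isoniazid as references. Plates were incubated 37 °C for 7 days, then 0.01% aqueous resazurin was added and read after 1 h at 37 °C. MIC is the lowest concentration preventing the blue-to-pink change.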

[5] = tested on: Pseudomonas aeruginosa; assay: Antimicrobial activity against Pseudomonas aeruginosa ATCC 27853 after 18 to 48 hrs by serial dilution method
[6] = tested on: Mycolicibacterium fortuitum; assay: Antimicrobial activity against Mycobacterium fortuitum ATCC 19542 after 7 days by resazurin assay; conditions: ATCC 19542, 168 h; summary of the method: as §1
[7] = tested on: Staphylococcus aureus; assay: Antimicrobial activity against Staphylococcus aureus ATCC 25923 after 18 to 48 hrs by serial dilution method
[8] = tested on: Streptococcus pyogenes; assay: Antimicrobial activity against Streptococcus pyogenes clinical isolate after 18 to 48 hrs by serial dilution method
[9] = tested on: Klebsiella pneumoniae; assay: Antimicrobial activity against Klebsiella pneumoniae clinical isolate after 18 to 48 hrs by serial dilution method

| Compound | MIC [1] [mg/L] | MIC [2] [mg/L] | growth inhibition (GI) [3] [%] | MIC [4] [mg/L] | MIC [5] [mg/L] | MIC [6] [mg/L] | MIC [7] [mg/L] | MIC [8] [mg/L] | MIC [9] [mg/L] |
| --- | --- | --- | --- | --- | --- | --- | --- | --- | --- |
| COc1ccc2nc(C)cc(N3CC(CNC(=O)C4CC4)OC3=O)c2c1 (stereo not given) | 10 (≈ 28.1 µM) | 0.8 (≈ 2.25 µM) | 90 | 1 (≈ 2.81 µM) | 0.4 (≈ 1.13 µM) | 10 (≈ 28.1 µM) | 0.8 (≈ 2.25 µM) | 0.4 (≈ 1.13 µM) | 1.6 (≈ 4.5 µM) |
| COc1ccc2nc(C)cc(NC(=O)CN3CC(CNC4CCCC4)OC3=O)c2c1 (stereo not given) | 100 (≈ 242 µM) | > 12.5 | 0 | 100 (≈ 242 µM) | > 12.5 | 100 (≈ 242 µM) | > 12.5 | 6.25 (≈ 15.2 µM) | 6.25 (≈ 15.2 µM) |
| COc1ccc2nc(C)cc(NC(=O)CN3CC(CN4CCCCC4)OC3=O)c2c1 (stereo not given) | 100 (≈ 242 µM) | > 12.5 | 0 | 100 (≈ 242 µM) | 3.12 (≈ 7.58 µM) | 100 (≈ 242 µM) | 3.12 (≈ 7.58 µM) | 6.25 (≈ 15.2 µM) | > 12.5 |
| CCN1CCN(CC2CN(CC(=O)Nc3cc(C)nc4ccc(OC)cc34)C(=O)O2)CC1 (stereo not given) | 100 (≈ 226 µM) | 1.6 (≈ 3.62 µM) | 85 | 10 (≈ 22.6 µM) | 0.8 (≈ 1.81 µM) | 100 (≈ 226 µM) | 0.8 (≈ 1.81 µM) | 0.2 (≈ 0.453 µM) | 1.6 (≈ 3.62 µM) |
| COc1ccc2nc(C)cc(NC(=O)CN3CC(CN4CCC(C)CC4)OC3=O)c2c1 (stereo not given) | 100 (≈ 234 µM) | 6.25 (≈ 14.7 µM) | 0 | 100 (≈ 234 µM) | > 12.5 | 100 (≈ 234 µM) | > 12.5 | 6.25 (≈ 14.7 µM) | 6.25 (≈ 14.7 µM) |
| COc1ccc2nc(C)cc(NC(=O)CN3CC(CN4CCN(C(C)=O)CC4)OC3=O)c2c1 (stereo not given) | 100 (≈ 220 µM) | 1.6 (≈ 3.51 µM) | 80 | 5 (≈ 11 µM) | 1.6 (≈ 3.51 µM) | 100 (≈ 220 µM) | 0.8 (≈ 1.76 µM) | 0.8 (≈ 1.76 µM) | 1.6 (≈ 3.51 µM) |
| NNC(=O)c1ccncc1 [ISONIAZID] | 50 (≈ 365 µM) |  | >95 | 0.7 (≈ 5.1 µM) |  | 12.5 (≈ 91.1 µM) |  |  |  |
| CO[C@H]1/C=C/O[C@@]2(C)Oc3c(C)c(O)c4c(O)c(c(/C=N/N5CCN(C)CC5)c(O)c4c3C2=O)NC(=O)/C(C)=C\C=C\[C@H](C)[C@H](O)[C@@H](C)[C@@H](O)[C@@H](C)[C@H](OC(C)=O)[C@@H]1C [RIFAMPIN] | 1.5 (≈ 1.82 µM) |  | >95 | 0.5 (≈ 0.608 µM) |  | 1.5 (≈ 1.82 µM) |  |  |  |
| COc1ccc2nc(C)cc(NC(=O)CN3CC(CN(C)C)OC3=O)c2c1 (stereo not given) | 2.5 (≈ 6.71 µM) | 0.2 (≈ 0.537 µM) | 95 | 0.625 (≈ 1.68 µM) | 0.2 (≈ 0.537 µM) | 10 (≈ 26.9 µM) | 0.8 (≈ 2.15 µM) | 0.8 (≈ 2.15 µM) | 0.4 (≈ 1.07 µM) |
| COc1ccc(C(=O)NCC2CN(c3cc(C)nc4ccc(OC)cc34)C(=O)O2)cc1 (stereo not given) | 5 (≈ 11.9 µM) | 0.2 (≈ 0.475 µM) | 85 | 5 (≈ 11.9 µM) | 0.2 (≈ 0.475 µM) | 10 (≈ 23.7 µM) | 0.8 (≈ 1.9 µM) | 0.4 (≈ 0.949 µM) | 0.1 (≈ 0.237 µM) |
| COc1ccc2nc(C)cc(NC(=O)CN3CC(CN4CCN(C)CC4)OC3=O)c2c1 (stereo not given) | 10 (≈ 23.4 µM) | 0.4 (≈ 0.936 µM) | 90 | 1 (≈ 2.34 µM) | 1.6 (≈ 3.74 µM) | 10 (≈ 23.4 µM) | 0.8 (≈ 1.87 µM) | 0.4 (≈ 0.936 µM) | 0.1 (≈ 0.234 µM) |
| COc1ccc2nc(C)cc(NC(=O)CN3CC(CN4CCN(C(C)C)CC4)OC3=O)c2c1 (stereo not given) | 100 (≈ 220 µM) | 0.8 (≈ 1.76 µM) | 85 | 5 (≈ 11 µM) | 0.8 (≈ 1.76 µM) | 100 (≈ 220 µM) | 1.6 (≈ 3.51 µM) | 1.6 (≈ 3.51 µM) | 3.12 (≈ 6.86 µM) |
| COc1ccc2nc(C)cc(N3CC(CNC(=O)c4ccccc4F)OC3=O)c2c1 (stereo not given) | 5 (≈ 12.2 µM) | 6.25 (≈ 15.3 µM) | 90 | 1 (≈ 2.44 µM) | 3.12 (≈ 7.63 µM) | 10 (≈ 24.4 µM) | 1.6 (≈ 3.91 µM) | 3.12 (≈ 7.63 µM) | 6.25 (≈ 15.3 µM) |
| COc1ccc2nc(C)cc(N3CC(CNC(=O)c4ccc(C)cc4)OC3=O)c2c1 (stereo not given) | 100 (≈ 247 µM) | 3.12 (≈ 7.71 µM) | 0 | 100 (≈ 247 µM) | 3.12 (≈ 7.71 µM) | 100 (≈ 247 µM) | 3.12 (≈ 7.71 µM) | 1.6 (≈ 3.95 µM) | 3.12 (≈ 7.71 µM) |
| COc1ccc2nc(C)cc(NC(=O)CN3CC(CN4CCCC4)OC3=O)c2c1 (stereo not given) | 100 (≈ 251 µM) | > 12.5 | 0 | 100 (≈ 251 µM) | 1.6 (≈ 4.02 µM) | 100 (≈ 251 µM) | 6.25 (≈ 15.7 µM) | 3.12 (≈ 7.84 µM) | > 12.5 |
